Lmaj promast = reduces viability of Leishmania major promastigotes; AID 1063; resazurin fluorescence viability; inhibition, % at 10 µM; 9% of 200,000 active; in the data active means inhibition above about 50%;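 further: promastigotes grown with compound for 44 hours at 28 °C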
S1P4 antagonist = blocks the human S1P4 receptor; inhibition, % at 4.98 µM; 0.26% of 220,000 active; S1P4-expressing cells, antagonist mode, reporter read-out; O95977; in the data active means inhibition above about 29%;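 further: 0% = wells stimulated with agonist and 100% = vehicle wells without agonist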
S1P3 antag = blocks the human S1P3 receptor | CHO S1P3 NFAT-BLA reporter, FRET fluorescence, antagonist mode | inhibition, % at 4.98 µM | 0.27% of 170,000 active;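 active means inhibition above the plate cutoff, the mean inhibition of test wells on that plate plus 3 SD, cut at about 28% in these data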;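 further: cells challenged with S1P at its EC80 of 0.8 µM; blue over green emission ratio from cleaved BLA substrate after 4 h stimulation; 0% = S1P-stimulated wells and 100% = unstimulated DMSO-only wells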
Target sequence (Q99500 whole entry, looked up): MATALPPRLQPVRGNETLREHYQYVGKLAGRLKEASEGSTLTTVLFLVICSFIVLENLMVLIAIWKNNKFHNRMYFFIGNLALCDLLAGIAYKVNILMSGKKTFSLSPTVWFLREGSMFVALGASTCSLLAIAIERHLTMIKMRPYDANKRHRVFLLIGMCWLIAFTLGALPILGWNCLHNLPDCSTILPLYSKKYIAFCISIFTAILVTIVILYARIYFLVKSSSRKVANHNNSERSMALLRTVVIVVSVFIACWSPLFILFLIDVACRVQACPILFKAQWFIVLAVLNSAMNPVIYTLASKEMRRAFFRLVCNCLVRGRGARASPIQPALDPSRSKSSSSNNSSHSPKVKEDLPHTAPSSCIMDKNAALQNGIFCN
S1P4 ag = agonists of human S1P4 receptor; O95977; S1P4-expressing cell line, agonist reporter assay; activation, % at 4.98 µM; 0.35% of 220,000 active; AID 1509; in the data active means activation above about 11%;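 further: 0% = DMSO vehicle and 100% = reference agonist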
Mdm2 ligase inh = blocks human Mdm2 ubiquitin ligase activity; signal enhancement, % at 5 µM; cell-based MDM2 ubiquitination luciferase reporter, 2 h; 0 = plate control, 100 = twice control, blank-subtracted; Q00987; 0.11% of 210,000 active;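 active means signal enhancement of 30% or more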;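 further: luminescence tracks abundance of the self-degrading MDM2-luciferase fusion protein; higher signal means inhibition of MDM2 E3 ligase activity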
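Timing – 2 h compound exposure at 37 °C · Assay system – mammalian cells stably expressing self-ubiquitinating, self-degrading MDM2 E3–luciferase fusion · Amount – 2000 cells seeded into each well · Measure – % luminescence enhancement versus blank-corrected plate control mean · Measured by – SteadyLite luminescence, 15 min reagent step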
The depositor's hits bear a star. Shown is part of a subset that was picked to be rich in hits.

What do the screens show for `COc1cc(NC(=O)CN2CCCCC2C)c(C)cc1[N+](=O)[O-]` (stereo unspecified)?
Lmaj promast: 69.3*; S1P4 antagonist: -6.8; S1P3 antag: 6.8; S1P4 ag: -0.1; Mdm2 ligase inh: -1.8

What do the screens show for `CCN(C(=O)CN1CCN(c2ccc(OC)cc2)CC1)c1c(N)n(Cc2ccccc2)c(=O)[nH]c1=O`?
Lmaj promast: -0.3; S1P4 antagonist: -2.9; S1P3 antag: -34.5; S1P4 ag: -0.7; Mdm2 ligase inh: -3.3

Results for COc1ccc(CN2CCCC(C(=O)c3ccc(SC)cc3)C2)cc1Cn1cccn1 (stereo unspecified) ?
Lmaj promast: 90.4*; S1P4 antagonist: -2.5; S1P3 antag: -2.6; S1P4 ag: -0.1; Mdm2 ligase inh: -14.2

Results for O=C(c1cccnc1)C1CCCN(Cc2nc(Cc3ccccc3)no2)C1 (stereo unspecified) ?
Lmaj promast: 16.4; S1P4 antagonist: 4.8; S1P3 antag: -6.9; S1P4 ag: -2.1; Mdm2 ligase inh: -4.1

What do the screens show for `CCOC(=O)COc1ccc(C2NC(C(=O)O)CS2)cc1` (stereo unspecified)?
Lmaj promast: -5.8; S1P4 antagonist: -8.1; S1P3 antag: -19.0; S1P4 ag: 0.4; Mdm2 ligase inh: -9.2

What do the screens show for `CN(CC(=O)Nc1cccc([N+](=O)[O-])c1)S(=O)(=O)c1ccccc1`?
Lmaj promast: -0.1; S1P4 antagonist: 1.5; S1P3 antag: -0.8; S1P4 ag: 1.2; Mdm2 ligase inh: -14.2

How did COc1ccc(CC2(CO)CCN(Cc3ccc4nsnc4c3)CC2)cc1 do in these assays?
Lmaj promast: 88.5*; S1P4 antagonist: -8.9; S1P3 antag: -13.6; S1P4 ag: -0.2; Mdm2 ligase inh: 9.2

How did COc1ccc(CC2(C)OC(c3ccc(Cl)cc3)=NN2C(C)=O)cc1 (stereo unspecified) do in these assays?
Lmaj promast: 54.3*; S1P4 antagonist: 6.3; S1P3 antag: 2.1; S1P4 ag: 1.3; Mdm2 ligase inh: 2.0

Results for CC(C)Oc1ccc(C(CC(=O)NCc2ccco2)c2ccccc2)cc1 (stereo unspecified) ?
Lmaj promast: 67.2*; S1P4 antagonist: -0.8; S1P4 ag: -1.1; Mdm2 ligase inh: -12.9

Results for CCOC(=O)C1=C(c2ccccc2)Nc2ncnn2C1c1ccc(OC)c(OC)c1OC (stereo unspecified) ?
Lmaj promast: 86.2*; S1P4 antagonist: -2.0; S1P4 ag: -2.2; Mdm2 ligase inh: -1.4

Results for O=C(C1CCN(Cc2ccc(Cl)cc2)CC1)N1CCN(C(c2ccccc2)c2ccccc2)CC1 ?
Lmaj promast: 87.5*; S1P4 antagonist: -0.1; S1P3 antag: 6.2; S1P4 ag: -2.4; Mdm2 ligase inh: 3.7

Results for C=CCOc1c(Br)cc(CNc2ccc(NC(=O)C(C)C)c(OC)c2)cc1OC ?
Lmaj promast: 99.2*; S1P4 antagonist: 0.3; S1P4 ag: 1.0; Mdm2 ligase inh: -61.3

Results for COc1ccc(C(=O)NNC(=O)c2cccc(F)c2)cc1 ?
Lmaj promast: -7.6; S1P4 antagonist: -4.9; S1P3 antag: -3.0; S1P4 ag: 0.9; Mdm2 ligase inh: -15.6

Results for CC[C@H](C)[C@H](NC(N)=O)C(=O)Nc1ccc(OC)c(Cl)c1 ?
Lmaj promast: -1.6; S1P4 antagonist: -0.5; S1P3 antag: -4.1; S1P4 ag: 0.0; Mdm2 ligase inh: -7.2

What do the screens show for `Cc1ccc(C(=O)Nc2ccnc(-c3cccnc3)n2)cc1`?
Lmaj promast: -3.9; S1P4 antagonist: 25.0; S1P3 antag: -12.0; S1P4 ag: 0.6; Mdm2 ligase inh: -7.6

What do the screens show for `CCOC(=O)c1ccc(NC(=O)Cn2nnc(-c3ccccc3)n2)cc1`?
Lmaj promast: 3.1; S1P4 antagonist: -7.9; S1P3 antag: -16.9; S1P4 ag: 1.2; Mdm2 ligase inh: -14.3

What do the screens show for `CCN1CCN(C(=O)CN(c2ccc(F)c(Cl)c2)S(C)(=O)=O)CC1`?
Lmaj promast: -4.1; S1P4 antagonist: -1.9; S1P3 antag: -15.8; S1P4 ag: 2.8; Mdm2 ligase inh: -3.8

What do the screens show for `Cc1cc(C)c2[nH]c(=O)c(CN(CC3CCCO3)C(=S)Nc3ccccc3)cc2c1` (stereo unspecified)?
Lmaj promast: 14.9; S1P4 antagonist: -23.4; S1P3 antag: -14.4; S1P4 ag: 1.7; Mdm2 ligase inh: -8.1

What do the screens show for `COc1ccc(OC)c(/C=N/NC(=O)c2ccc(N(C)S(=O)(=O)c3ccccc3)cc2)c1`?
Lmaj promast: 99.3*; S1P4 antagonist: -22.9; S1P3 antag: 8.8; S1P4 ag: 1.8; Mdm2 ligase inh: -2.9

How did O=C1CCc2cc(S(=O)(=O)N3CCCC3C(=O)NC3CCCCCCC3)ccc2N1 (stereo unspecified) do in these assays?
Lmaj promast: -2.7; S1P4 antagonist: -31.3; S1P4 ag: 0.0; Mdm2 ligase inh: -17.3

Results for Cc1cccc(/C=C(\c2nc3ccccc3[nH]2)S(=O)(=O)c2ccccc2)c1 ?
Lmaj promast: 100.4*; S1P4 antagonist: 5.1; S1P3 antag: 10.8; S1P4 ag: 0.7; Mdm2 ligase inh: -12.4

How did CCN(CC)C(=O)CSc1nnc(COc2ccccc2)n1N do in these assays?
Lmaj promast: -5.3; S1P4 antagonist: -4.8; S1P3 antag: -7.4; S1P4 ag: -0.3

What do the screens show for `Cc1ccc2cc(CN(CC3CCCO3)C(=S)Nc3ccccc3)c(=O)[nH]c2c1C` (stereo unspecified)?
Lmaj promast: 67.0*; S1P4 antagonist: -17.8; S1P3 antag: 4.6; S1P4 ag: 1.6; Mdm2 ligase inh: 1.0

Results for CCC(C)Nc1nnnc2c1sc1nc3c(cc12)COC(C)(C)C3 (stereo unspecified) ?
Lmaj promast: 50.1*; S1P4 antagonist: -22.2; S1P3 antag: -9.0; S1P4 ag: 0.7; Mdm2 ligase inh: -2.2

Results for CS(=O)(=O)c1ccc(C(=O)N2CCN(Cc3ccccc3)CC2)cc1 ?
Lmaj promast: -2.8; S1P4 antagonist: -3.8; S1P3 antag: -1.1; S1P4 ag: -2.2; Mdm2 ligase inh: -14.9

Results for CCCCSc1nnc([C@H](C)NC(=O)OC(C)(C)C)o1 ?
Lmaj promast: 21.2; S1P4 antagonist: -2.7; S1P3 antag: 7.5; S1P4 ag: -0.8; Mdm2 ligase inh: -11.8

What do the screens show for `CN(C)CCCNC(=O)COc1ccc(Br)cc1Cl`?
Lmaj promast: 91.4*; S1P4 antagonist: -8.5; S1P3 antag: -4.4; S1P4 ag: 0.9; Mdm2 ligase inh: -3.5

How did Cc1ccc(-c2nnc(Nc3ccccc3)c3ccccc23)cc1S(=O)(=O)NCC1CCCO1 (stereo unspecified) do in these assays?
Lmaj promast: 80.3*; S1P4 antagonist: 6.1; S1P4 ag: -1.7; Mdm2 ligase inh: -1.4

How did Cc1ccc2nc(NC(=O)CCCc3nc4ccccc4s3)sc2c1 do in these assays?
Lmaj promast: 90.5*; S1P4 antagonist: 10.2; S1P4 ag: -1.8; Mdm2 ligase inh: -9.9

Results for Cc1cc(OCc2nnc(SC(C)C(=O)O)n2Cc2ccccc2)ccc1Cl (stereo unspecified) ?
Lmaj promast: -7.8; S1P4 antagonist: -11.3; S1P3 antag: -8.0; S1P4 ag: 1.1; Mdm2 ligase inh: -0.6

What do the screens show for `Cc1ccc(S(=O)(=O)N(CC(=O)N2CCCCCC2)c2ccccc2)cc1`?
Lmaj promast: 74.6*; S1P4 antagonist: 0.8; S1P4 ag: 2.5; Mdm2 ligase inh: -5.7

What do the screens show for `COc1cccc2[nH]c3c(N4CCC(C(N)=O)CC4)ncnc3c12`?
Lmaj promast: 19.6; S1P4 antagonist: -1.2; S1P3 antag: 14.8; S1P4 ag: 0.7

Screening results: PubChem, several laboratories
